Assay results gathered from unrelated publications.
Compare with care: the assays were run in different laboratories.
Cell line: MCF7
Read-out: cell growth or viability

Structure (SMILES)	test	conditions	GI50 [µM]
COc1cc2c(OC)nc3c4cc5c(cc4cc(OCCCN4CCC(N6CCCCC6)CC4)c3c2cc1OC)OCO5	MTT	72 h	1.5
Cc1ccc(C)c(COc2cc(NC(=O)c3ccc4c(c3)OCO4)ccc2N(C)S(C)(=O)=O)c1	SRB	48 h	0.12
COc1cc2c(OC)nc3c4cc5c(cc4cc(OCCCN(C)C)c3c2cc1OC)OCO5	MTT	72 h	27
COc1ccc(C(=O)/C=C/c2cccnc2)cc1S(N)(=O)=O	SRB	48 h	4.9
COc1cc(C(CC(C)=O)NCCc2ccc(O)c(O)c2)ccc1O (centres unmarked)	MTT	–	22.4
COc1ccc(C(=O)/C=C/c2cccc(Br)c2)cc1S(N)(=O)=O	SRB	48 h	1.6
COc1cc2c(OC)nc3c4cc5c(cc4cc(OCCN(C)C)c3c2cc1OC)OCO5	MTT	72 h	> 100
COc1cccc2c1C(=O)c1c(O)c3c(c(O)c1C2=O)C[C@@](O)(C(=O)CO)C[C@@H]3O[C@H]1C[C@H](N)[C@H](O)[C@H](C)O1	MTT	–	0.02
COc1ccc(C(=O)/C=C/c2cccc3ccccc23)cc1S(N)(=O)=O	SRB	48 h	2.1
COc1cc2c(cc1O)CC[C@@H]1[C@@H]2CC[C@]2(C)[C@@H](O)CC[C@@H]12	SRB	96 h	0.6
CCN(CC)CCCOc1cc2cc3c(cc2c2nc(OC)c4cc(OC)c(OC)cc4c12)OCO3	MTT	72 h	23
COc1ccc(-c2ccc(-c3ccc(C(=N)N)nc3)s2)cc1	SRB	–	1.74
COc1cc(C(CC(=O)c2ccc(C)cc2)NCCc2ccc(O)c(O)c2)ccc1O (centres unmarked)	MTT	–	5.2
COc1ccc(C(=O)/C=C/c2cc3c(cc2Br)OCO3)cc1S(N)(=O)=O	SRB	48 h	3.8
COc1cc(C(CC(=O)c2ccc([N+](=O)[O-])cc2)NCCc2ccc(O)c(O)c2)ccc1O (centres unmarked)	MTT	–	0.16
COc1ccc(C(=O)/C=C/c2cccc(Cl)c2Cl)cc1S(N)(=O)=O	SRB	48 h	3.2
CN1CCN(c2ccc(Nc3ncc4cc(C#N)c(=O)n(C5CCCC5)c4n3)cc2)CC1	resazurin	96 h	0.15
